Results published in article PMC2292750 (PLoS Medicine, 2008).

Experiments:
[1] = system: mouse PanINs and PDAC lesions, frozen sections; experiment: Binding of FITC-labeled phage to frozen mouse pancreas sections; settings: 1 μM FITC-labeled phage, 1 h at 37 °C, fluorescence microscopy, n = 3
How it was run: (§1)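 Frozen tissues (n = 3) were embedded in OCT, cut at 5 μm and arrayed on slides. Sections were incubated for 1 h at 37 °C with 1 μM FITC-labeled test phage or FITC-labeled control phage (no insert). They were then washed three times with PBS, fixed in 2% paraformaldehyde and imaged by fluorescence microscopy (40× objective).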

mouse PDAC cells = type: cell-based; settings: flow cytometry
How it was run: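 Early-passage PDAC cells came from Kras/p53L/L mouse tumors; normal primary ductal cells came from wild-type mice. Phage (~1 × 10^12 PFU) were labeled with 0.25 mg/ml FITC for 1 h and PEG-purified. Cells were incubated with 1 μM (FITC) phage for 1 h at 37 °C, washed three times with DPBS and trypsinized. Mean fluorescence was read by flow cytometry at 10,000 cells/sample.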

plectin-1 = plectin-1 (Mus musculus, UniProt Q9QXS1); experiment: Competition experiment with anti-plectin-1 antibody; type: binding; settings: coincubation of anti-plectin-1 antibody and FITC-labeled phage with mouse PDAC cells, 1 h at 37 °C, versus vehicle
[2] = system: normal human ductal cells; type: cell-based; settings: FITC-labeled phage 1 μM, 1 h at 37 °C, FACS
How it was run: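 Normal human ductal cells were incubated with 1 μM (FITC) FITC-labeled test phage or an unrelated control phage clone (SNLHPSD) for 1 h at 37 °C. Cells were washed three times with DPBS, trypsinized and centrifuged, then read by flow cytometry at 10,000 cells/sample. Mean fluorescence served as relative uptake.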

human PDAC = experiment: Binding of FITC-labeled phage to frozen human PDAC sections; settings: 1 μM FITC-labeled phage, 1 h at 37 °C, fluorescence microscopy
How it was run: as §1

Sequence of plectin-1 (Q9QXS1 whole entry): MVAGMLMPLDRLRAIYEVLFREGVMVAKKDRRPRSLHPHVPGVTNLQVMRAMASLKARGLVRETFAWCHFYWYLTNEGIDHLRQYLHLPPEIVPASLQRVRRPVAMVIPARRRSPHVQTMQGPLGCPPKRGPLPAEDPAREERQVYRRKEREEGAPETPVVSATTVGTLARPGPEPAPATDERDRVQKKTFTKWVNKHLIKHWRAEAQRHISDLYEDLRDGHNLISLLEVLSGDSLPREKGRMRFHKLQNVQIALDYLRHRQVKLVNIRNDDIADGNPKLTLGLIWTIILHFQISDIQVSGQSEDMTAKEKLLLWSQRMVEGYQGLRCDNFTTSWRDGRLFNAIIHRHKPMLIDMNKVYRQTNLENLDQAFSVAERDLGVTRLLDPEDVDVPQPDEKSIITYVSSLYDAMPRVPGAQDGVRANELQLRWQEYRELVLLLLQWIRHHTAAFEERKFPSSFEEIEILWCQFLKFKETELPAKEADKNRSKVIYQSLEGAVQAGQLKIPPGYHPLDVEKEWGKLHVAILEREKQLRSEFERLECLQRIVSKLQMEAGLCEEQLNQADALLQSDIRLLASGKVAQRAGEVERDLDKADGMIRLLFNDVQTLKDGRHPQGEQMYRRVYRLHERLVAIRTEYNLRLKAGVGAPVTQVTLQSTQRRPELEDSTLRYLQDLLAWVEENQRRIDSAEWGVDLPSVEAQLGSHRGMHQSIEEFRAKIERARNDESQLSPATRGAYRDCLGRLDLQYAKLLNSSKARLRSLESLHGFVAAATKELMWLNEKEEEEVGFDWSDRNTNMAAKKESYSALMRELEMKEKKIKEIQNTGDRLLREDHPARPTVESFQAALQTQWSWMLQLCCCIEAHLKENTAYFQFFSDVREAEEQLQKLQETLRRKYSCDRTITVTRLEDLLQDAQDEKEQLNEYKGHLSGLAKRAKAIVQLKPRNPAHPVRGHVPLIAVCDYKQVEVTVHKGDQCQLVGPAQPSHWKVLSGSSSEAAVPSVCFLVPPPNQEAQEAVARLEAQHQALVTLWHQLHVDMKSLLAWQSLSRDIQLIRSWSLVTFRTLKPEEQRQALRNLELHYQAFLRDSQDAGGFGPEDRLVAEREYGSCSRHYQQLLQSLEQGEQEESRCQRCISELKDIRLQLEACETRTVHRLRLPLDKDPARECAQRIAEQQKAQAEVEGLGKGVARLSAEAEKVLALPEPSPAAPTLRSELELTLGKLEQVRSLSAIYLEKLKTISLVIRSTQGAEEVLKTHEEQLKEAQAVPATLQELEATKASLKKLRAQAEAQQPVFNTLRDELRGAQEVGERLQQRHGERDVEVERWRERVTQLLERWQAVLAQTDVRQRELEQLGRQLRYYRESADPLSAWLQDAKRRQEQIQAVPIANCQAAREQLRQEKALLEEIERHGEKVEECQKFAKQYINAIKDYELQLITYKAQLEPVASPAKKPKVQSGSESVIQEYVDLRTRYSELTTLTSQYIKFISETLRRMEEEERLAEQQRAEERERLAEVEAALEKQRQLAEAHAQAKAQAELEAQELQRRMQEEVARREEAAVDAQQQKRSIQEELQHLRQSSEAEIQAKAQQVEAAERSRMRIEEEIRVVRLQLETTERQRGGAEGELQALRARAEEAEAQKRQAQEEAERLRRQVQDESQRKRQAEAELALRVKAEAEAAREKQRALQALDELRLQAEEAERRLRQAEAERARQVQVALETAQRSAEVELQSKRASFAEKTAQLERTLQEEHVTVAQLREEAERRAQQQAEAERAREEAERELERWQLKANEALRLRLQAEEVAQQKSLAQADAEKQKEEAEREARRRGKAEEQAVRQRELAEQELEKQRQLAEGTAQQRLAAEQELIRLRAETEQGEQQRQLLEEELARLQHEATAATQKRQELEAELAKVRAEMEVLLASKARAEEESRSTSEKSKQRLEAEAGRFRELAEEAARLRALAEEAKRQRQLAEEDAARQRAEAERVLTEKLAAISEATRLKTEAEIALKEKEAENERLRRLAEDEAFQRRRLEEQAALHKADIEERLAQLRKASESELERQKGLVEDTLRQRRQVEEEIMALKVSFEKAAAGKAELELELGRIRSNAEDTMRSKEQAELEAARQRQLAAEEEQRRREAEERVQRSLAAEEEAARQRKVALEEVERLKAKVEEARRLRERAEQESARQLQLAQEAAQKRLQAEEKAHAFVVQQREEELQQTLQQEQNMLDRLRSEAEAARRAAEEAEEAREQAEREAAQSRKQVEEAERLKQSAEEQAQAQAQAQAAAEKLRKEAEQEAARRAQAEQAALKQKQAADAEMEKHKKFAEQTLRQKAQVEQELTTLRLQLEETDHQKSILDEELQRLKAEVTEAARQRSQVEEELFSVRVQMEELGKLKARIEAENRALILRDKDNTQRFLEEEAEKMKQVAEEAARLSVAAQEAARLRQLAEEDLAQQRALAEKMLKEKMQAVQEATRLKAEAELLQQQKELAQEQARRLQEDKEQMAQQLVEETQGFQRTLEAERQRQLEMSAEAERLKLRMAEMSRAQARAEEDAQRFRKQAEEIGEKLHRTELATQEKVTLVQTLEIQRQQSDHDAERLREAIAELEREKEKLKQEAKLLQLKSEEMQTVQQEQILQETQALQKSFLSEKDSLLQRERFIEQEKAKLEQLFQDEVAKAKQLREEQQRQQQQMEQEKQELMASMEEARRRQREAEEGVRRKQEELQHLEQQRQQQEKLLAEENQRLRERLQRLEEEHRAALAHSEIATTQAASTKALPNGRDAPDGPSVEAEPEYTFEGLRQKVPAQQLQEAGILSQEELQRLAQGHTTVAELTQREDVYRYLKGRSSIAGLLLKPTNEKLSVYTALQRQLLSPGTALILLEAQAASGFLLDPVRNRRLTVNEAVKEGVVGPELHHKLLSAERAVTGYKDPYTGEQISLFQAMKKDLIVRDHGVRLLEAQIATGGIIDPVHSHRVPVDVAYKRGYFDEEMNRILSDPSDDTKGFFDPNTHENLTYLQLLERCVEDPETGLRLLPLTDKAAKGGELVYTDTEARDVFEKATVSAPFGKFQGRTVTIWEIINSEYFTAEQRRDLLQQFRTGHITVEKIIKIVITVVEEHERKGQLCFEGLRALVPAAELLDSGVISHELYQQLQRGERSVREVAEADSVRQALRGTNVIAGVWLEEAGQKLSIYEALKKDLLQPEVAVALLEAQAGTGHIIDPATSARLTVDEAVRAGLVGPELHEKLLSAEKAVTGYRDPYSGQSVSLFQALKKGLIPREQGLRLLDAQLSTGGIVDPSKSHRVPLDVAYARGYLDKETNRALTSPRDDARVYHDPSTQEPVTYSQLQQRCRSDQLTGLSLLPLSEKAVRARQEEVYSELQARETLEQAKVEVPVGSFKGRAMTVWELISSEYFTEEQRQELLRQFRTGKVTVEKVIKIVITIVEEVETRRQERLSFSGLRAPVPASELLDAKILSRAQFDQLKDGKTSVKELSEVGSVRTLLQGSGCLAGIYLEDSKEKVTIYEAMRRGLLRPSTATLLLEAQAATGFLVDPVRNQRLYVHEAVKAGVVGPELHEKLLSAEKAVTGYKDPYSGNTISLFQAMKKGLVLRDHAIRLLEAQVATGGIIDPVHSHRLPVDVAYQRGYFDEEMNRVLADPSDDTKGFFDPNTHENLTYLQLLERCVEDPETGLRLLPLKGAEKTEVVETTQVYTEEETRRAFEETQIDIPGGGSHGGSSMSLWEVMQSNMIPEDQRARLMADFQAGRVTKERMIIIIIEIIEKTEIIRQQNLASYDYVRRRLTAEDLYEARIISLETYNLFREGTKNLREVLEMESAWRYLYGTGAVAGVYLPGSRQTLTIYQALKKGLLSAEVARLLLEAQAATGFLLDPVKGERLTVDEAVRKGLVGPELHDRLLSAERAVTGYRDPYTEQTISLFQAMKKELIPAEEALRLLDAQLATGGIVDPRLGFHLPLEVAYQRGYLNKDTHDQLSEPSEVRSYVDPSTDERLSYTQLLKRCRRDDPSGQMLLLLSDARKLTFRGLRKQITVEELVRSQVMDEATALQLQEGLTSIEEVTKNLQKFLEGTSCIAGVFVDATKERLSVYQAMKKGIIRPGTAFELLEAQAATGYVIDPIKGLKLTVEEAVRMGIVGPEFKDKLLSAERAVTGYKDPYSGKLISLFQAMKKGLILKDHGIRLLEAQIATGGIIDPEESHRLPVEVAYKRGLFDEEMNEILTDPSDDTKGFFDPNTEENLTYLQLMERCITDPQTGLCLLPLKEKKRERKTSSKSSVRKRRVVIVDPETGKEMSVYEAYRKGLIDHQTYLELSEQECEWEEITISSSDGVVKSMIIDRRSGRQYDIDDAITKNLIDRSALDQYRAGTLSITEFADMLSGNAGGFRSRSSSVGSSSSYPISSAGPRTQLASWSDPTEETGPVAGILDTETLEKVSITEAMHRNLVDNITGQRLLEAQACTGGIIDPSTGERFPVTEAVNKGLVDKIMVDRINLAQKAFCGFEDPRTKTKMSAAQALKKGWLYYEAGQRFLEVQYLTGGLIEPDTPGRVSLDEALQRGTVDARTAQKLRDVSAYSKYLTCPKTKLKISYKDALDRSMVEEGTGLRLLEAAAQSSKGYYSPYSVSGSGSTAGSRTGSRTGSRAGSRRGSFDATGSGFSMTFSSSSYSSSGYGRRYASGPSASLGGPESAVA

Substance | binding to PanINs and PDAC lesions on frozen sections [1] | specificity for mouse PDAC cells over normal ductal cells (mouse PDAC cells; FITC-labeled phage, 1 μM (FITC), 1 h at 37 °C, mean fluorescence) [fold] | abrogation of binding (plectin-1) [%] | specificity (ratio of clone 27/unrelated clone mean fluorescence) [2] | detection of human PDAC on frozen sections (human PDAC) | rank of affinity among fluorescein-labeled phage clones (mouse PDAC cells; mouse PDAC and normal ductal cells, unpublished data)
KTLLPTP [clone 27] | prominent binding | 112 | 96.9 | 0.85 | able to specifically detect human PDAC | –
TMAPSIK [clone 15] | – | – | – | – | – | second in affinity
